Data reported in PMC4371781 (Biochemistry, 2015).
Where a SMILES comes first, the peptide text is derived from it. Primed or numbered codes have the meaning given here. The star is where a group is joined. FITC = O=C1OC2(c3ccc(O)cc3Oc3cc(O)ccc32)c2ccc(NC(=S)*)cc21; FITC′ = fluorescein; Ahx = NCCCCCC(=O)O

What was measured:
[1] = biological target: T1, RbAB (pocket domain of Rb) (Homo sapiens, UniProt P06400, A635F/DEL582-633/S634E); assay: Fluorescence anisotropy, direct binding assay
T1 sequence (P06400 with tags, fused parts or gaps DEL582-633/S634E/A635F limits assumed): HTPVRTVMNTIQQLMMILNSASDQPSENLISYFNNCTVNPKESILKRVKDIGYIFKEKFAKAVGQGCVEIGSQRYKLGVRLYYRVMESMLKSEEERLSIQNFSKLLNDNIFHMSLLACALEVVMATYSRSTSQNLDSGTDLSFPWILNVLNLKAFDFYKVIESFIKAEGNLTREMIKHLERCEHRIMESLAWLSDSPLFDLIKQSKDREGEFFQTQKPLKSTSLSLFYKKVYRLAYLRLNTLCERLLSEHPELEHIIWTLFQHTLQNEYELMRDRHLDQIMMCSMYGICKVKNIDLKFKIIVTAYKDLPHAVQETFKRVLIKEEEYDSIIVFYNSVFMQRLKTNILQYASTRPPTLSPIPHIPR
Summary of the method: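 Assays ran in PBS pH 7.5 with 2.5 mM DTT. Labelled peptide was held constant while RbAB was varied: 0.33 μM FITC-RIZ(254–267) at 25 °C, or 0.40 μM FITC-RIZ(309–319) at 20 °C. FITC was attached at the N-terminus via an aminohexanoyl spacer, with amidated C-termini. TCSPC steady-state anisotropy was corrected with a bound/free quantum-yield ratio (0.65 μM peptide ± 32.5 μM RbAB). Kd was fitted by nonlinear least squares with 95% confidence intervals.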

[2] = biological target: T1, RbAB (pocket domain of Rb); assay: Competition-based ITC; assay type: binding
Summary of the method: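 RbAB (Rb residues 372–581 and 636–787 joined by an EF linker, GS N-terminus) was expressed as a GST fusion in E. coli and thrombin-cleaved. At 25 °C in 20 mM Tris pH 7.5, 140 mM NaCl and 2 mM β-mercaptoethanol, the RIZ 297–341 fragment (1154 or 984 μM) was titrated into RbAB (20 or 9 μM). RbAB was pre-mixed with excess competitor: 650 μM FITC-RIZ(254–267) or 459 μM RIZ 197–269 fragment. Kd was derived from the apparent association constant with a competition equation.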

[3] = biological target: T1, RbAB (pocket domain of Rb); assay: NMR-monitored titration, 1H–15N HSQC of 15N-labeled RIZ constructs with RbAB; assay type: binding; settings: for residues most affected by RbAB binding (loss of HSQC peak volume): 1H–15N HSQC, PBS pH 7.5, 2.5 mM DTT, 25 °C
[4] = biological target: HDAC1 LXCXE-like sequence LXCXE-like sequence (Homo sapiens) (UniProt Q13547); settings: cited from earlier work
[5] = biological target: T1, RbAB (pocket domain of Rb); assay: Isothermal titration calorimetry, direct binding of RbAB
Summary of the method: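 RbAB (GST-fusion from E. coli, thrombin-cleaved) was injected stepwise into the cell at 25 °C in 20 mM Tris pH 7.5, 140 mM NaCl and 2 mM β-mercaptoethanol. Titrations were 486 μM RbAB into 28 μM full acidic region (AR), and 524 μM RbAB into 39 μM RIZ 197–269 or 48 μM RIZ 297–341 fragment. Heats of binding were recorded and fitted to a single-binding-site model.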

[6] = biological target: T2, FITC-RIZ(309-319) (human, SMILES …); assay: fluorescence polarisation
T2 peptide: {FITC-Ahx}-EIRCDEKPEDL-NH2

[7] = biological target: T3, AR-N (N-terminal part of the acidic region of RIZ, residues 197-269) (human, UniProt Q13029 197-269); assay: ITC
T3 sequence: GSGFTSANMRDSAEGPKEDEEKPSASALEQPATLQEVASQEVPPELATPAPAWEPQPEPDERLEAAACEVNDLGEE

[8] = biological target: T4, FITC-RIZ(254-267) (human); assay: fluorescence polarisation
T4 peptide: {FITC′-Ahx}-ERLEAAACEVNDLG-NH2

[9] = biological target: T3, AR-N (N-terminal part of the acidic …); assay: fluorescence polarisation
[10] = NMR structural characterization of AR; assay type: physicochemical
[11] = from 13Cα, 13Cβ, 1Hα chemical shifts, PBS pH 7.5, 25 °C

CC(C)C[C@H](NC(=O)[C@H](CC(=O)O)NC(=O)[C@H](CC(N)=O)NC(=O)[C@@H](NC(=O)[C@H](CCC(=O)O)NC(=O)[C@H](CS)NC(=O)[C@H](C)NC(=O)[C@H](C)NC(=O)[C@H](C)NC(=O)[C@H](CCC(=O)O)NC(=O)[C@H](CC(C)C)NC(=O)[C@H](CCCNC(=N)N)NC(=O)[C@H](CCC(=O)O)NC(=O)CCCCCNC(=S)Nc1ccc2c(c1)C(=O)OC21c2ccc(O)cc2Oc2cc(O)ccc21)C(C)C)C(=O)NCC(N)=O [FITC-RIZ(254–267)] ({FITC-Ahx}-ERLEAAACEVNDLG-NH2)
Kd [1]: ~170 µM
Kd [2]: 70 ± 10 µM

EIRCDEKPEDL [peptide containing the IRCDE motif]
effect of competitor peptide on AR signals in presence of RbAB ([3]; 86 μM 15N-labeled AR, ~2-fold molar excess RbAB, 34-fold molar excess of RIZ(309–319) peptide, PBS pH 7.5, 25 °C): the intensity of all AR signals was restored

Rb pocket domain pocket domain (from UniProt P06400)
Kd [4]: 10 µM

CC[C@H](C)[C@H](NC(=O)[C@H](CCC(=O)O)NC(=O)CCCCCNC(=S)Nc1ccc2c(c1)C(=O)OC21c2ccc(O)cc2Oc2cc(O)ccc21)C(=O)N[C@@H](CCCNC(=N)N)C(=O)N[C@@H](CS)C(=O)N[C@@H](CC(=O)O)C(=O)N[C@@H](CCC(=O)O)C(=O)N[C@@H](CCCCN)C(=O)N1CCC[C@H]1C(=O)N[C@@H](CCC(=O)O)C(=O)N[C@@H](CC(=O)O)C(=O)N[C@@H](CC(C)C)C(N)=O [FITC-RIZ(309–319)] ({FITC-Ahx}-EIRCDEKPEDL-NH2)
Kd [1]: ~0.36 µM

B1: AR-N: recombinant protein, residues 197–269 (FTSA⋯LGEE) of RIZ preceded by three extraneous amino acids (GSG) (protein)
chain: T3 sequence
modifications: left off: GST, N-terminal, cleaved
heat/enthalpy of binding to RbAB (in words) ([5]; ITC, 25 °C, Tris pH 7.5): little or no heat is released
residues most affected by RbAB binding (loss of HSQC peak volume) [3]: Residues 255–267 in AR-N

B2: RbAB (pocket domain of the retinoblastoma protein, cyclin boxes A and B joined by a two-residue linker) (domain or fragment, human)
chain: GSHTPVRTVMNTIQQLMMILNSASDQPSENLISYFNNCTVNPKESILKRVKDIGYIFKEKFAKAVGQGCVEIGSQRYKLGVRLYYRVMESMLKSEEERLSIQNFSKLLNDNIFHMSLLACALEVVMATYSRSTSQNLDSGTDLSFPWILNVLNLKAFDFYKVIESFIKAEGNLTREMIKHLERCEHRIMESLAWLSDSPLFDLIKQSKDREGEFFQTQKPLKSTSLSLFYKKVYRLAYLRLNTLCERLLSEHPELEHIIWTLFQHTLQNEYELMRDRHLDQIMMCSMYGICKVKNIDLKFKIIVTAYKDLPHAVQETFKRVLIKEEEYDSIIVFYNSVFMQRLKTNILQYASTRPPTLSPIPHIPR
Kd [6]: 0.36 µM
Kd [7]: 45 ± 20 µM
Kd [8]: 170 µM
Kd [9]: 90 µM

B3: AR: recombinant AR protein, residues 197–341 of human RIZ (FTSA⋯TPAM) preceded by four extraneous amino acids (GSPE) (protein)
chain: GSPEFTSANMRDSAEGPKEDEEKPSASALEQPATLQEVASQEVPPELATPAPAWEPQPEPDERLEAAACEVNDLGEEEEEEEEEDEEEEEDDDDDELEDEGEEEASMPNENSVKEPEIRCDEKPEDLLEEPKTTSEETLEDCSEVTPAM
modifications: left off: GST, end not stated, cleaved
affinity for pocket domain of Rb (in words) ([5]; purified components, ITC and fluorescence anisotropy): submicromolar affinity
residues most affected by RbAB binding (loss of HSQC peak volume) [3]: Residues 306–322 ([…]) were the most affected by RbAB binding
exchange between free and bound forms with RbAB ([3]; 15N-labeled AR, increasing RbAB, PBS pH 7.5, 25 °C): consistent with exchange between the free and bound forms on an intermediate time scale
specificity of binding to RbAB ([3]; displacement by large excess of peptide containing IRCDE motif): AR binding to RbAB is specific
structural state in solution ([10]; NMR, PBS pH 7.5, 2.5 mM DTT, 25 °C): consistent with AR being intrinsically disordered
SSP scores: virtually no residues higher than [10, 11]: ≤ 0.2
SSP scores: virtually no residues lower than [10, 11]: ≥ −0.2
